Measured values: paper PMC4482135 (Organometallics, 2015)
Values joined by “and” are separate entries in the source; they are usually repeats but may differ in a detail not shown here. Equal values may be shown once. Read-outs that look alike come from different tables or passages of the source.

How the values were obtained:
[1] = tested on: A2780 human ovarian carcinoma cells; experiment: In vitro growth inhibition; type: cell-based; settings: read-out: IC50 values, A2780; 24 h drug exposure, 72 h recovery, SRB assay
Method in brief: (§1)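 Cells seeded at 5000 per well and preincubated 48 h drug-free at 310 K. Media: RPMI-1640 (A2780), DMEM (A549, MCF7) or McCoy's 5A (HCT116), each with 10% FCS. Test compound stocks made in 5% DMSO with saline/medium 1:1, then serially diluted in medium. Exposure 24 h, PBS wash, then 72 h recovery. SRB absorbance read at 470 nm against untreated control. IC50 (50% growth inhibition) from duplicates of triplicates in two independent experiments.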

[2] = tested on: A549 human lung carcinoma cells; experiment: In vitro growth inhibition; type: cell-based; settings: read-out: IC50 values, A549; 24 h drug exposure, 72 h recovery, SRB assay
Method in brief: as §1

[3] = tested on: HCT116 human colon carcinoma cells; experiment: In vitro growth inhibition; type: cell-based; settings: read-out: IC50 values, HCT-116; 24 h drug exposure, 72 h recovery, SRB assay
Method in brief: as §1

[4] = tested on: MCF7 human breast carcinoma cells; experiment: In vitro growth inhibition; type: cell-based; settings: read-out: IC50 values, MCF-7; 24 h drug exposure, 72 h recovery, SRB assay
Method in brief: as §1

9-ethylguanine (9-EtG) = experiment: Binding to nucleobase 9-ethylguanine by 1H NMR
Method in brief: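 Test complex (ca. 500 μM) and 9-EtG (ca. 500 μM), about 1:1, in 26.7% MeOD-d4/73.3% D2O with 4 mM NaCl, so the complex is mainly the Ir–Cl form. Held at 310 K, pH* 7.4. 1H NMR (600 MHz) recorded 15 min and 24 h after nucleobase addition. Adduct percentage taken from 1H NMR peak integrations.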

9-methyladenine (9-MeA) = experiment: Binding to nucleobase 9-methyladenine by 1H NMR; settings: co-incubation with equimolar 9-EtG and 9-MeA, 310 K, pH* 7.4
Method in brief: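 Competition run: test complex (ca. 500 μM) with equimolar 9-EtG and 9-MeA in 26.7% MeOD-d4/73.3% D2O at 310 K, pH* 7.4. 1H NMR (600 MHz) recorded 15 min and 24 h after nucleobase addition. Percentage bound to each nucleobase calculated from 1H NMR peak integrations.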

[5] = Catalytic oxidation of NADH to NAD+ by UV-visible spectroscopy; settings: complex 2.5 μM, NADH 69, 103, 146 μM, 310 K, pH 7.5
Method in brief: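 Test complex fixed at 2.5 μM with NADH at 69, 103 or 146 μM, in 5 mM Na2HPO4/NaH2PO4 buffer pH 7.5 (0.5% MeOH/99.5% H2O), 310 K, 24 h. NADH loss followed by UV–vis at 339 nm (εNADH = 6220 cm–1 M–1). Rate constant k taken from first-order kinetic plots in [NADH].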

[6] = Relative hydrophobicity by RP-HPLC; type: physicochemical; settings: C18, H2O/MeCN with 50 mM NaCl; longer tR = more hydrophobic
Method in brief: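 RP-HPLC on C18 column (150 × 4.6 mm, 5 μm). A = H2O with 50 mM NaCl; B = H2O/MeCN 1:1 with 50 mM NaCl. Gradient starts at 20% B, reaches 100% B at 15 min, holds to 40 min, returns to 20% B by 42 min; run 57 min. Flow 1 mL min–1, detection 254 nm. Samples ca. 100 μM in 10% MeOH/90% H2O with 50 mM NaCl. tR from duplicates of triplicate runs.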

[7] = tested on: A2780 ovarian carcinoma cells; experiment: Cellular-iridium accumulation in A2780 cells by ICP-MS; type: cell-based, human; settings: for cellular-Ir accumulation: 24 h exposure at equipotent (IC50) concentrations, no recovery, ICP-MS
Method in brief: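 A2780 cells, 1.5 × 10^6 per well, preincubated 24 h drug-free at 310 K in humidified 5% CO2. Then 24 h exposure to test complex. Cells trypsinised, counted and pelleted; pellets digested overnight in 73% HNO3 at 353 K, then diluted to 5% HNO3. 193Ir measured by ICP-MS (no-gas mode, duplicate readings, 0–100 ppb calibration). Triplicates in two independent experiments.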

[8] = tested on: A2780 human ovarian cancer cells; experiment: Cellular-iridium distribution in A2780 cells; type: cell-based; settings: IC50 concentrations
[9] = tested on: A2780 human ovarian carcinoma cells; settings: read-out: IC50 values, A2780; previously reported complexes; ref [4b]; cited from earlier work

SMILES | IC50 [1] [µM] | IC50 [2] [µM] | IC50 [3] [µM] | IC50 [4] [µM] | tR by RP-HPLC (relative hydrophobicity) [6] | cellular-Ir accumulation [7] | further results
N.N.[Cl][Pt][Cl] [cisplatin, reference compound] | 1.2 ± 0.2 | 3.5 ± 0.2 | 5.2 ± 0.3 | 7 ± 0.1 | – | – | –
Cc1c(C)c(C)[c-](C)c1C.Fc1ccc[c-]c1-c1ccccn1.[Cl-].[Ir+3] [Complex 1, [(η^5-Cp*)Ir(2-(2′-fluorophenyl)pyridine)Cl]] | – | 10.36 ± 0.07 | 3.7 ± 0.3 | 9.6 ± 0.4 | – | – | –
Cc1c(C)c(C)[c-](C)c1C.Fc1ccc(-c2[c-]cccc2)nc1.[Cl-].[Ir+3] [Complex 4, [(η^5-Cp*)Ir(2-phenyl-5-fluoropyridine)Cl]] | – | – | – | – | 18.60 ± 0.02 min | 11.1 ± 0.1 ng Ir × 10^6 A2780 cells | binding to 9-EtG in the presence of 4 mM NaCl (9-ethylguanine (9-EtG); 4 mM NaCl (Ir-Cl species), after 15 min): 100%; binding to 9-EtG in the presence of 4 mM NaCl (9-ethylguanine (9-EtG); 4 mM NaCl (Ir–Cl species), after 24 h, 310 K): 100%; binding to 9-MeA in the presence of 9-EtG (competitive binding) (9-methyladenine (9-MeA)): 5–10%; average rate constant k, first-order with respect to [NADH] [5]: 4.03 × 10^–4 min^–1; iridium in cell membrane and particulate fractions [8]: 17.9%; iridium in cytoskeletal fraction [8]: 6.1%; iridium in cytosol fraction [8]: 69.2%; iridium in nuclear fraction [8]: 6.7%
Cc1c(C)c(C)[c-](C)c1C.Oc1c[c-]c(-c2ccccn2)cc1.[Cl-].[Ir+3] [Complex 11, [(η^5-Cp*)Ir(2-(4′-hydroxyphenyl)pyridine)Cl]] | 47.3 ± 0.1 | 56.67 ± 0.04 | 29.3 ± 0.8 | 28.6 ± 0.9 | 15.11 min and 15.1 min and 15.11 ± 0.03 min | 1.58 ng Ir × 10^6 A2780 cells and 1.6 ng Ir × 10^6 A2780 cells and 1.6 ± 0.1 ng Ir × 10^6 A2780 cells | –
Cc1c(C)c(C)[c-](C)c1C.Oc1ccc(-c2[c-]cccc2)nc1.[Cl-].[Ir+3] [Complex 12, [(η^5-Cp*)Ir(2-phenyl-5-hydroxypyridine)Cl]] | 13.3 ± 0.88 | – | – | – | 17.8 min and 17.8 ± 0.2 min | 10.2 ng Ir × 10^6 A2780 cells and 10.2 ± 0.2 ng Ir × 10^6 A2780 cells | fold cellular-iridium accumulation relative to isomer 11 ([7]; A2780 cells, IC50 concentrations): 6 times
Cc1c(-c2ccccc2)c(C)[c-](C)c1C.[Cl-].[Ir+3].[c-]1ccccc1-c1ccccn1 (stereo not shown) [Complex 17, [(η^5-Cp^xPh)Ir(2-phenylpyridine)Cl]] | – | – | – | – | – | – | IC50 [9]: 2.14 ± 0.5 µM
